Compound activity as filed in PubChem.
Shown are actives, neighbours in structure and some others; about 2.3% of the full set was active somewhere.
MT1-MMP act inh = blocks activation of human MT1-MMP; P50281; HT1080 RFP-PRO-GFP cells, GFP/RFP ratio fluorescence, overnight; percent of plate control window, DMSO zero; GFP/RFP ratio change, % at 20 µM; actives 0.061% (n = 360,000);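 active = GFP/RFP ratio change of at least 30% with cell ATP level not reduced by more than half and red fluorescence within 50% of control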
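system = RFP-PRO-GFP reporter HT1080 cells | dosing = 20 µM single dose, 1% DMSO | timing = overnight cell settling, then overnight compound exposure, 37 °C, 5% CO2 | read-out basis = GFP/RFP fluorescence ratio | controls = DMSO and RFP-L50D-GFP cell wells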
SUMO1 PPI mod = alters human SUMO1 binding to SIM partners | P63165 | SUMO1 binding to a labelled peptide, TR-FRET, 1 h | inhibition, % at 20 µM | actives 0.33% (n = 360,000) | AID 602429; in the data active = inhibition above about 37%
Target sequence (P63165 whole entry, looked up): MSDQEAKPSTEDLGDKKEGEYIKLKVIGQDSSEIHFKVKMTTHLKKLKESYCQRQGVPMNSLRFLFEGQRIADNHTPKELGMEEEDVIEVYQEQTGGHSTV
CSN inh = inhibitors of human CSN-mediated cullin deneddylation. Q92905. Purified CSN, SCF-Nedd8-OG deneddylation, fluorescence polarization. inhibition, % at 12.5 µM. actives 0.38% (n = 360,000);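 active = pattern-corrected inhibition above about 35%, with an unprinted fluorescence ratio check between 0.5 and 1.5, limit read from the data, passing the limit was not always enough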;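 also: 0% = enzyme with substrate and 100% = substrate without enzyme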
Target sequence (Q92905 whole entry, looked up, one chain of several): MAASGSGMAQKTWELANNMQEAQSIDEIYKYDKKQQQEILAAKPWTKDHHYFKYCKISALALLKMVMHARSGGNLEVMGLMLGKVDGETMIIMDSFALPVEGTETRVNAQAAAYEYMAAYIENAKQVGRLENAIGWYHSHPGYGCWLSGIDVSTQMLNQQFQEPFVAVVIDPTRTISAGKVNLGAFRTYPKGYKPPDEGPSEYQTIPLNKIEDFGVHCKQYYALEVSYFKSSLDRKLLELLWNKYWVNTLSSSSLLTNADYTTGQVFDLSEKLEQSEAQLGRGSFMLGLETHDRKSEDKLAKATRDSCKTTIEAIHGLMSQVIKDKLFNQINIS
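Detection – fluorescence polarization · System – HEK293T-derived human Csn5 enzyme · Controls – substrate-only high control, full reaction low control · Timing – 90 min, room temperature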
DNMT1 block = blocks human DNA methyltransferase DNMT1. P26358. inhibition (reported as % activation of signal), % at 10 µM. AID 588458. actives 0.83% (n = 360,000). DNMT1 molecular beacon, Hinp1I cleavage, fluorescence; in the data active = inhibition above about 50%
Rpn11 inh = Rpn11 (human) deubiquitinase inhibition; human 26S proteasome, Ub4-pepOG fluorescence polarization; 20S core pre-blocked with epoxomicin; inhibition, % at 20 µM; actives 0.59% (n = 360,000); AID 588493;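 active = inhibition at 20 µM, scaled to each plate's controls, above about 33%, limit read from the data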
SKN-1 inh = C. elegans SKN-1 inhibition; C. elegans VP596 Pgst-4::GFP/RFP ratio, acrylamide-induced, 24 h; inhibition, % at 21.8 µM; actives 0.49% (n = 360,000); AID 624304;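 active = interference check ratio from 0.5 to 1.5 plus GFP to RFP signal ratio inhibition reaching or exceeding a fixed threshold, cut at about 30% in these data, passing the limit was not always enough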
DNMT1 confirm = confirmation of human DNMT1 inhibitors | shares compounds with DNMT1 block | DNMT1 molecular beacon HinP1I cleavage, fluorescence | inhibition, % at 10 µM | actives 8% (n = 2,300) | AID 602385;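 active = average inhibition of at least 30% in the single-concentration confirmation test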
DNMT1 interf = shows spectral interference in the DNMT1 beacon assay; AID 602387; actives 1% (n = 2,300); activation (fluorescence interference), % at 10 µM; DNMT1 molecular beacon spectral interference counterscreen, fluorescence 485/520; shares compounds with DNMT1 block;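 active = activation of at least 30% at 10 µM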;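 also: DNMT1 catalytic domain with a HinP1I cleavage step and a FAM/dabcyl DNA beacon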
Starred values were filed as active, the others as inactive; i = inactive; x = no result shown; + = active, no number.

SMILES	MT1-MMP act inh	SUMO1 PPI mod	CSN inh	DNMT1 block	Rpn11 inh	SKN-1 inh	DNMT1 confirm	DNMT1 interf
O=C(Nc1ccccc1C(F)(F)F)NC1(C(=O)N2CCOCC2)CCCCC1	3	42*	43*	95*	x	17	9	-4
N#Cc1c(NC(=S)NC(=O)c2ccccc2)sc2c1CCC2	-1	4	1	-12	11	10	x	x
COc1ccc(N(C(=O)Cn2nnc(-c3ccc(Cl)cc3)n2)C(C(=O)NCC2CCCO2)c2ccc(C)cc2)cc1 (stereo not drawn)	1	5	2	55*	-1	-5	2	-3
O=C1C2C3C=CC(CC3)C2C(=O)N1c1nccs1 (stereo not drawn)	6	2	0	61*	-1	7	-2	1
O=[N+]([O-])c1ccc(N/N=C/c2ccc(O)c(O)c2O)c(S(=O)(=O)N2CCOCC2)c1	10	22	-8	62*	-10	0	-2	-1
CC(=O)Oc1ccc2c(c1)Oc1cc(OC(C)=O)ccc1C21OC(=O)c2ccccc21	-8	i	-92	+	-224	52	x	x
C=CCN(c1nc(C)cc(OC)n1)S(=O)(=O)c1ccc(C)cc1	-3	1	0	97*	-1	14	1	5
Cc1ccc(CSc2nnc(SCC(=O)N/N=C/C=C/c3ccco3)s2)cc1	-1	3	5	52*	8	2	2	3
COC(=O)C[C@H]1CC[C@@H]2[C@H](COC[C@H](O)CN2S(=O)(=O)c2ccccc2OC)O1	-1	3	4	x	x	0	x	x
CCCCN(CCCC)Cc1cc(=O)oc2ccc3ccccc3c12	1	3	1	9	-8	-1	x	x
Nc1cccc(N2C(=O)c3cccc4c(N)ccc(c34)C2=O)c1	-70	-68	-76	40	-165	-22	x	x
O=C(NCc1ccc2c(c1)OCO2)c1cc2ncc(Br)cn2n1	-3	2	-2	71*	35	31	4	0
Cc1cc(C)c2nc(N3CCCN(C(=O)c4ccco4)CC3)c(C#N)cc2c1	-25	-1	21	10	16	6	x	x
CC(C)C[C@H]1CN([C@@H](Cc2ccc(O)cc2)CN2CCC[C@@H]2CN2C(=O)C(=O)NC[C@@H]2Cc2ccccc2)C(=O)C(=O)N1CC1CCCCC1	1	5	0	8	19	4	x	x
Cc1oc(-c2cccc(Cl)c2)nc1CN(C)C1CCOC1 (stereo not drawn)	-1	2	0	-1	0	12	x	x
CCn1c(SCC(=O)OC)nc2sc3c(c2c1=O)CCC3	-2	4	15	70*	-18	3	5	4
OCCNc1ncnc2c1ncn2[C@H]1CN(Cc2ccncc2)C[C@@H](CO)O1	3	5	2	2	2	-15	x	x
COCCn1c(-c2ccc(-c3ccc([N+](=O)[O-])cc3Br)o2)nc2c1c(=O)[nH]c(=O)n2CC(C)C	-21	-8	21	70*	x	2	-1	-1
Cc1cc(O)cc2c1C(=O)/C(=C/c1ccco1)O2	-28	-8	27	65*	-30	22	6	6
COc1ccc(NC(=S)NCc2cccnc2)cc1	0	3	-8	89*	0	-10	3	3
O=C(O)C1C2C=CC(CC2)C1C(=O)O (stereo not drawn)	4	34	7	77*	-5	-15	4	6
CCOc1ccc2oc(C(=O)Nc3nccs3)c(C)c2c1	-4	1	6	68*	17	-5	3	4
C/C(CC(=O)Nc1ccccc1C#N)=N\NC(=O)c1ccncc1	0	3	-3	82*	7	5	3	2
